Reference: ChEMBL document CHEMBL5053511, “Discovery of a Novel BCL-XL PROTAC Degrader with Enhanced BCL-2 Inhibition” (J Med Chem, 2021)
Activity calls are given as the source filed them. The rule behind the calls is not given here.

Assays:
[1] = target: T1, von Hippel-Lindau disease tumor suppressor/Bcl-2-like protein 1 (Homo sapiens, UniProt Q07817+P40337); experiment: Protac activity at VHL/BCL-XL in human MOLT-4 cells assessed as induction of BCL-XL degradation at 10 uM pretreated with VHL-032 followed by compound treatement measured after 12 hrs by Western blot analysis; assay type: cell-based
Method in brief: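 MOLT-4 cells were pretreated with 10 µM VHL-032 or 1 µM MG-132, followed by 12 h compound treatment. BCL-XL and β-actin were immunoblotted; blots representative of three experiments.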
Target sequence in this assay (P40337 whole entry, looked up): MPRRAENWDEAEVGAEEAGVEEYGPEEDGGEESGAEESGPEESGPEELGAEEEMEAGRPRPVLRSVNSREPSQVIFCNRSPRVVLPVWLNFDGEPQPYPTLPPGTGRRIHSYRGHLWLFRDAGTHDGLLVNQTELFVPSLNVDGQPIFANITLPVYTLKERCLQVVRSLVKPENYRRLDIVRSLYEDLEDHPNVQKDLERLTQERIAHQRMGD
Target sequence in this assay (Q07817 whole entry, looked up): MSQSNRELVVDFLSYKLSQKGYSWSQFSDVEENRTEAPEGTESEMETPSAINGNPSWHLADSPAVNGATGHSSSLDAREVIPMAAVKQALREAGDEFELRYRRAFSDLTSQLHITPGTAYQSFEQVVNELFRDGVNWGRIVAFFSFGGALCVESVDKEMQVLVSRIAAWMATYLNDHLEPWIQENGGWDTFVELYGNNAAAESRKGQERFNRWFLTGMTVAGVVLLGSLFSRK

[2] = target: T1, von Hippel-Lindau disease tumor suppressor/Bcl-2-like protein 1; experiment: Protac activity at VHL/BCL-XL in human platelets assessed as decrease in BCL-XL protein level at up to […] measured after 16 hrs by Western blot analysis; settings: Platelet
Method in brief: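 Washed human platelets were treated for 16 h at a range of concentrations, and BCL-XL was measured by western blotting.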
Target sequence in this assay (P40337 whole entry, looked up): as the sequence (P40337 whole entry, looked up) above
Target sequence in this assay (Q07817 whole entry, looked up): as the sequence (Q07817 whole entry, looked up) above

Platelet = experiment: Cytotoxicity against platelets in human PRP assessed as reduction in cell viability measured after 48 hrs by MTS assay; assay type: cell-based
Method in brief: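 Washed human platelets from PRP were kept in HEPES Tyrode's buffer with 1 µM PGE1 and 0.2 units/mL apyrase at 2×10^8/mL.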

[3] = target: T1, von Hippel-Lindau disease tumor suppressor/Bcl-2-like protein 1; experiment: Protac activity at VHL/BCL-XL in human RS4-11 cells assessed as decrease in BCL-XL protein level by densitometric analysis; assay type: cell-based
Method in brief: (§1)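 MOLT-4 or RS4;11 cells were treated at a range of concentrations for 16 h. BCL-XL was immunoblotted with β-actin loading control, and band densitometry was normalised to β-actin. Mean ± SD of three independent experiments in triplicate.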
Target sequence in this assay (Q07817 whole entry): as the sequence (Q07817 whole entry, looked up) above
Target sequence in this assay (P40337 whole entry): as the sequence (P40337 whole entry, looked up) above

[4] = target: T1, von Hippel-Lindau disease tumor suppressor/Bcl-2-like protein 1; experiment: Protac activity at VHL/BCL-XL in human MOLT-4 cells assessed as decrease in BCL-XL protein level by densitometric analysis; assay type: cell-based; method in brief: as §1
Target sequence in this assay (Q07817 whole entry): as the sequence (Q07817 whole entry, looked up) above
Target sequence in this assay (P40337 whole entry): as the sequence (P40337 whole entry, looked up) above

RS4-11 [5] = experiment: Cytotoxicity against human RS4-11 cells assessed as reduction in cell viability measured after 48 hrs by MTS assay; assay type: functional, cell-based; settings: RS4-11, 48 h
MOLT-4 [6] = experiment: Induction of apoptosis in human MOLT-4 cells assessed as […] in cleaved caspase-3 level at up to 1000 nM measured after 16 hrs by immunoblotting analysis; assay type: functional, cell-based
Method in brief: (§2)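 MOLT-4 cells were treated at a range of concentrations for 16 h. Lysates were immunoblotted for cleaved and full caspase-3, cleaved and full PARP, and β-actin; blots representative of three experiments.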

MOLT-4 [7] = experiment: Induction of apoptosis in human MOLT-4 cells assessed as […] in full caspase-3 level at up to 1000 nM measured after 16 hrs by immunoblotting analysis; assay type: functional, cell-based; method in brief: as §2
MOLT-4 [8] = experiment: Induction of apoptosis in human MOLT-4 cells assessed as early apoptotic cells at 10 nM measured after 48 hrs by annexinV-FITC/propidium iodide staining based flow cytometry (reference value: 2%); assay type: functional
MOLT-4 [9] = experiment: Induction of apoptosis in human MOLT-4 cells assessed as late apoptotic cells at 10 nM measured after 48 hrs by annexinV-FITC/propidium iodide staining based flow cytometry (reference value: 1%); assay type: functional
MOLT-4 [10] = experiment: Induction of apoptosis in human MOLT-4 cells assessed as early apoptotic cells at 10 nM measured after 48 hrs in presence of QVD by annexinV-FITC/propidium iodide staining based flow cytometry (reference value: 2%); assay type: functional
Bcl-2-like protein 1 = Bcl-2-like protein 1 (Homo sapiens, UniProt Q07817); experiment: Displacement of biotin-tagged LWAAQRYGRELRRMSDEFEGSFKGL from human BCL-XL expressed in Escherichia coli measured after 2 hrs by AlphaScreen assay
Sequence of Bcl-2-like protein 1 (Q07817 whole entry): as the sequence (Q07817 whole entry, looked up) above
Method in brief: (§3)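 AlphaScreen displacement, run with or without VCB. Anti-His acceptor beads were added for 1 h at room temperature, then streptavidin donor beads for 30 min in the dark. Ki was fitted by one-site competitive model from peptide concentration and measured Kd values; reported as mean ± SD of at least two experiments in triplicate.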

[11] = (§4) Binding affinity to C-terminal His-tagged human BCL-2 (1 to 211 residues) expressed in Escherichia coli/recombinant human VHL (54 to end residues) fused to human N-terminal GST-tagged elongin-C/elongin -B/N-terminal His-tagged CUL2/Rbx1 expressed in baculovirus infected Sf21 insect cells measured after 2 hrs by AlphaScreen assay
Method in brief: as §3, with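 “VCB. Biotin-Bim (80 nM, for BCL-2) or biotin-Bad (16 nM, for BCL-XL) was combined with serially diluted compound and 6×His protein in 25 mM HEPES pH 7.5, 100 mM NaCl, 0.1% BSA, 0.005% Tween 20.” for “VCB.”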

[12] = as §4, with “cells assessed as ternary complex formation at up to 100000 nM” for “cells”, “30 mins” for “2 hrs”, “AlphaLISA” for “AlphaScreen”
Method in brief: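 Cell-free ternary complex AlphaLISA: 6×His-tagged BCL-XL, BCL-2 or MCL-1 (20 nM) mixed with serially diluted compound (4× dilution) and GST-VCB (20 nM) in 25 mM HEPES pH 7.5, 100 mM NaCl, 0.1% BSA, 0.005% Tween 20. After 30 min at room temperature, glutathione donor beads were added for 15 min, then anti-His acceptor beads for 45 min in the dark. Luminescence was plotted against log compound concentration.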

[13] = target: T1, von Hippel-Lindau disease tumor suppressor/Bcl-2-like protein 1; experiment: Binding affinity to Halo-tagged VHL/HiBiT-tagged BCL-XL (unknown origin) expressed in HEK293T cells assessed as ternary complex formation at up to 100000 nM measured after 6 hrs by NanoBRET assay; assay type: cell-based
Method in brief: (§5)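 NanoBRET in live HEK 293T cells. Cells were transfected with HaloTag-VHL (1 µg), HiBit-BCL-XL or HiBit-BCL-2 (10 ng) and LgBit (10 ng). After 24 h they were seeded at 2×10^4 per well in Opti-MEM with 4% FBS, with or without HaloTag 618 ligand, and held overnight. Serial compound doses were given for 6 h at 37 °C, then Nano-Glo substrate was added and mBRET ratios read. Mean ± s.e.m. of two experiments in triplicate.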
Target sequence in this assay (P40337 whole entry, looked up): as the sequence (P40337 whole entry, looked up) above
Target sequence in this assay (Q07817 whole entry, looked up): as the sequence (Q07817 whole entry, looked up) above

[14] = target: T2, von Hippel-Lindau disease tumor suppressor/Apoptosis regulator Bcl-2 (Homo sapiens) (UniProt P10415+P40337); experiment: Binding affinity to Halo-tagged VHL/HiBiT-tagged BCL-2 (unknown origin) expressed in HEK293T cells assessed as ternary complex formation at up to 100000 nM measured after 6 hrs by NanoBRET assay; assay type: cell-based; method in brief: as §5
T2 sequence (P10415 whole entry, looked up): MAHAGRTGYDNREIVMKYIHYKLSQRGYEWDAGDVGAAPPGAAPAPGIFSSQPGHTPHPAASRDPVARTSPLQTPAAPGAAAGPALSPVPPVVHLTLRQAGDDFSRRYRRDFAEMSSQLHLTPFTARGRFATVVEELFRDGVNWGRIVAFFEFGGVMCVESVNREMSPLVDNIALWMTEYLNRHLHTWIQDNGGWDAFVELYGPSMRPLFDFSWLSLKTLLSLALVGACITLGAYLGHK
T2 sequence (P40337 whole entry, looked up): as the sequence (P40337 whole entry, looked up) above

RS4-11 [15] = experiment: Cytotoxicity against human RS4-11 cells assessed as reduction in cell viability measured after 48 hrs in presence of VHL-032 by MTS assay; assay type: functional, cell-based; settings: RS4-11, 48 h
Method in brief: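 RS4;11 cells were pretreated with 10 µM VHL-032, then exposed to compound for 48 h. Viability was read by MTS; three independent experiments in triplicate.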

[16] = target: T2, von Hippel-Lindau disease tumor suppressor/Apoptosis regulator Bcl-2 (Homo sapiens); experiment: Binding affinity to VHL/BCL-2 in human RS4-11 cells assessed as ternary complex formation at up to 300 nM measured after 12 hrs by immunoprecipitation assay; assay type: cell-based
[17] = target: T2, von Hippel-Lindau disease tumor suppressor/Apoptosis regulator Bcl-2 (Homo sapiens); experiment: Binding affinity to VHL/BCL-2 in human RS4-11 cells assessed as ternary complex formation at up to 300 nM measured after 12 hrs in presence of VHL-032 by immunoprecipitation assay; assay type: cell-based

Activity [1]: inactive | Activity [2]: inactive | DC50 [3]: 11.6 nM | DC50 [4]: 14.3 nM | Ki (Bcl-2-like protein 1): 2.59 nM | Activity [13]: Active | Activity [14]: Active | Activity [16]: Active | Activity [17]: inactive
SMILES: Cc1ncsc1-c1ccc([C@H](C)NC(=O)[C@@H]2C[C@@H](O)CN2C(=O)[C@@H](NC(=O)CCCCCCCCC(=O)NC[C@]2(C)CCC(c3ccc(Cl)cc3)=C(CN3CCN(c4ccc(C(=O)NS(=O)(=O)c5ccc(N[C@H](CCN6CCOCC6)CSc6ccccc6)c(S(=O)(=O)C(F)(F)F)c5)cc4)CC3)C2)C(C)(C)C)cc1
IC50 (Platelet): 950 nM | IC50 (RS4-11 [5]): 11.3 nM | Activity (MOLT-4 [6]): Active | Activity (MOLT-4 [7]): Active | Activity (MOLT-4 [8]): 25% | Activity (MOLT-4 [9]): 21% | Activity (MOLT-4 [10]): 1% | Kd [11]: 0.53 nM | Activity [12]: Active | IC50 (RS4-11 [15]): 209 nM
